# Test results as given in ChEMBL document CHEMBL1671657, “MurF inhibitors with antibacterial activity: effect on muropeptide levels” (Antimicrob Agents Chemother, 2009).
# Active and inactive are the calls of the source. No cut-off for these calls is given here. Bridge positions count the residues as written; N and C are the ends. Square brackets hold non-standard residues; d marks the D form. Peptide text beside a SMILES is read from it. Dab = NCC[C@H](N)C(=O)O
# What was measured:
# Staphylococcus aureus [1] = assay: Inhibition of Staphylococcus aureus ATCC 29213 MurF assessed as UDP-MurNAc-tripeptide substrate level at 2 times MIC by HPLC (reference value: 1 mAU)
# In short: (§1)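 After 30 min, muropeptides were extracted and quantified by HPLC peak area, normalized to the control. The HPLC detection limit was 12 mAU. Results are representative of two independent experiments.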
# Staphylococcus aureus [2] = assay: Antimicrobial activity against Staphylococcus aureus ATCC 29213 assessed as growth inhibition; type: functional, organism-based
# Staphylococcus aureus [3] = assay: Antimicrobial activity against methicillin-resistant Staphylococcus aureus OC2878 by broth microdilution method; type: functional
# In short: (§2)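 CLSI broth microdilution MIC; strains from the sponsor's in-house collection.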
# Staphylococcus aureus [4] = assay: Antimicrobial activity against Staphylococcus aureus OC4172 by broth microdilution method; type: functional
# In short: (§3)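 MICs by CLSI broth microdilution. Where polymyxin B nonapeptide was included, it was present at 2 μg/ml alongside the test compound.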
# Escherichia coli [5] = assay: Antimicrobial activity against Escherichia coli ATCC 25922 by broth microdilution method; type: functional; in short: as §3
# Staphylococcus aureus [6] = assay: Antimicrobial activity against Staphylococcus aureus ATCC 29213 assessed as cell lysis; type: functional, organism-based
# Enterococcus faecalis = assay: Antimicrobial activity against Enterococcus faecalis ATCC 29212 by broth microdilution method; type: functional; in short: as §3
# Escherichia coli [7] = assay: Antimicrobial activity against LPS-deffective Escherichia coli OC2530 by broth microdilution method; type: functional; in short: as §3
# Escherichia coli [8] = assay: Antimicrobial activity against Escherichia coli OC2605 by broth microdilution method; type: functional; in short: as §2
# Staphylococcus aureus [9] = assay: Inhibition of Staphylococcus aureus ATCC 29213 MurF assessed as UDP-MurNAc-pentapeptide product level at MIC by HPLC ([…])
# Staphylococcus aureus [10] = assay: Antimicrobial activity against methicillin-resistant Staphylococcus aureus OC3726 by broth microdilution method; type: functional; in short: as §2
# Staphylococcus aureus [11] = assay: Inhibition of Staphylococcus aureus ATCC 29213 MurF assessed as UDP-MurNAc-pentapeptide product level at 4 times MIC by HPLC (reference value: 1 mAU); in short: as §1
# Staphylococcus aureus [12] = assay: Inhibition of Staphylococcus aureus ATCC 29213 MurF assessed as UDP-MurNAc-tripeptide substrate level at MIC by HPLC (reference value: 1 mAU); in short: as §1
# Staphylococcus aureus [13] = assay: Antimicrobial activity against Staphylococcus aureus ATCC 29213 by broth microdilution method; type: functional; in short: as §3
# Staphylococcus aureus [14] = assay: Bacteriostatic activity against Staphylococcus aureus ATCC 29213 at 2 times MIC; type: functional, organism-based
# Staphylococcus aureus [15] = assay: Inhibition of Staphylococcus aureus ATCC 29213 MurF assessed as UDP-MurNAc-tripeptide substrate level at 4 times MIC by HPLC (reference value: 1 mAU); in short: as §1
# Escherichia coli [16] = assay: Antimicrobial activity against Escherichia coli OC9040 by broth microdilution method; type: functional; in short: as §3
# [17] = Inhibition of Escherichia coli MurF
# Enterococcus faecium = assay: Antimicrobial activity against Enterococcus faecium OC3312 by broth microdilution method; type: functional; in short: as §3
# Staphylococcus aureus [18] = assay: Inhibition of Staphylococcus aureus ATCC 29213 MurF assessed as UDP-MurNAc-pentapeptide product level at 2 times MIC by HPLC (reference value: 1 mAU); in short: as §1
Structure (SMILES),Activity (fold of control) (Staphylococcus aureus [1]),inhibition (Staphylococcus aureus [2]),MIC (Staphylococcus aureus [3]) [µg/mL],MIC (Staphylococcus aureus [4]) [µg/mL],MIC (Escherichia coli [5]) [µg/mL],Activity (Staphylococcus aureus [6]),MIC (Enterococcus faecalis) [µg/mL],MIC (Escherichia coli [7]) [µg/mL],MIC (Escherichia coli [8]) [µg/mL],Activity (fold of control) (Staphylococcus aureus [9]),MIC (Staphylococcus aureus [10]) [µg/mL],Activity (fold of control) (Staphylococcus aureus [11]),Activity (fold of control) (Staphylococcus aureus [12]),MIC (Staphylococcus aureus [13]) [µg/mL],Activity (Staphylococcus aureus [14]),Activity (fold of control) (Staphylococcus aureus [15]),MIC (Escherichia coli [16]) [µg/mL],IC50 [17] [µM],MIC (Enterococcus faecium) [µg/mL],Activity (fold of control) (Staphylococcus aureus [18])
COc1ccc2nc(OC)c([C@@H](c3ccccc3)[C@](O)(CCc3ccccc3)CCN(C)C)cc2c1,> 38,Dose-dependent effect,8,8,> 32,inactive,8,8,> 32,0.6,8,0.21,> 10,8,Active,> 67,> 32,29,8,0.34
CC(C)C[C@@H]1NC(=O)[C@@H](Cc2ccccc2)NC(=O)[C@H](CCN)NC(=O)[C@@H](NC(=O)[C@H](CCN)NC(=O)[C@@H](N)[C@@H](C)O)CCNC(=O)[C@H]([C@@H](C)O)NC(=O)[C@H](CCN)NC(=O)[C@H](CCN)NC1=O [POLYMYXIN B NONAPEPTIDE] (H-T[Dab][Dab][Dab][dF]L[Dab][Dab]T; lactam 3-C),,,> 64,> 64,64,,> 64,16,32,,> 64,,,> 64,,,64,,> 64,
